Compounds with a hit are over-represented: about 4.3% of the library has one in this group of screens.
ALR H2O2 inh: human ALR oxidase inhibition via reduced H2O2; inhibition, % (test concentration not listed); AID 485317; 3.8% of 290,000 active; purified ALR, DTT oxidation, H2O2 HRP-luminol luminescence; P55789;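 active = mean replicate inhibition above about 79%, with every replicate also reaching it, limit read from the data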
Target sequence (P55789 whole entry, looked up): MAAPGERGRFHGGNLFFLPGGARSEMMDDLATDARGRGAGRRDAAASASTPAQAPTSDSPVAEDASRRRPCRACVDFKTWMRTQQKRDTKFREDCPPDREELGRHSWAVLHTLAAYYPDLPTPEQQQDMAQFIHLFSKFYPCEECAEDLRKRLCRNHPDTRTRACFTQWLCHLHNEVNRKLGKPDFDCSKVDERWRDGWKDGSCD
Dyrk1A ADPGlo: inhibitors of rat Dyrk1A kinase; Q63470; inhibition, % at 12.5 µM; 0.43% of 310,000 active; ADP-Glo luminescence, NFATc1 peptide; in the data active = inhibition above about 50%;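 note: plate controls were vehicle with enzyme for no effect and no enzyme for full effect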
Rtt109 Vps75: blocks Candida albicans Rtt109/Vps75 acetyltransferase activity; 0.16% of 330,000 active; inhibition, % at 34.9 µM; purified Rtt109/Vps75, ThioGlo CoA-SH fluorescence, 4 h;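 active = inhibition of at least 50% in every replicate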
Target sequence (Q5AAJ8 whole entry, looked up): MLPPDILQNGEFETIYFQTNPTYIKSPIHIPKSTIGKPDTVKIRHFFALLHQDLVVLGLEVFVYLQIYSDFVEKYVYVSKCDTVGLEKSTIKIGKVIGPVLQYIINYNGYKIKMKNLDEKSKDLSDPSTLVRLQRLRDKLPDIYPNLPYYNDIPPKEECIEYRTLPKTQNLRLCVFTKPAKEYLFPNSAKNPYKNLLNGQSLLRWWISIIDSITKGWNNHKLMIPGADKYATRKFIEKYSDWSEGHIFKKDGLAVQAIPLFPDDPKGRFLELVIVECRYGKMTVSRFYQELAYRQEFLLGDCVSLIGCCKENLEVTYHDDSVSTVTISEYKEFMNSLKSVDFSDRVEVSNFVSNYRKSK
CAL PDZ FP-1: blocks peptide binding to the human CAL PDZ domain | purified CAL PDZ, TMR-peptide fluorescence polarization, 1 h | inhibition, % at 24.9 µM | 0.92% of 300,000 active | AID 602252;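 active = mean inhibition of at least 30% with at least half of replicates also reaching 30%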;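 note: 0% = DMSO neutral control and 100% = excess unlabeled competitor peptide PRC23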
CAL PDZ FP-2: inhibitors of human CAL PDZ peptide binding | Q9HD26 | purified CAL PDZ, TMR-peptide fluorescence polarization, 1 h | 0.02% of 330,000 active | AID 504414 | inhibition, % at 20 µM;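 active = highest replicate inhibition of at least 40%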;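 note: plate controls were DMSO neutral control wells for no effect and unlabeled competitor peptide control wells for full effect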
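Control set: unlabelled peptide and DMSO controls / Material: purified CerCALP PDZ construct / Timing: 1 h incubation at room temperature before polarization reading / Doses: 20 µM, one dose / Detection: fluorescence polarization (mP)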
* marks the source's active call; other numbers are inactive results; nt = not tested or not shown.

SMILES	ALR H2O2 inh	Dyrk1A ADPGlo	Rtt109 Vps75	CAL PDZ FP-1	CAL PDZ FP-2
Cc1cc(C)cc(Cn2ncc(Cl)c(Cl)c2=O)c1	96*	nt	nt	nt	nt
Cc1ccccc1NC(=O)CN1C(=O)CSc2ccccc21	-21	-3	-11	38*	0
Cc1ccc(S(=O)(=O)N2CCC(C(=O)OC(C)C(=O)N(C)c3ccccc3)CC2)cc1C (centres undefined)	-2	nt	12	5	0
Nc1ccc(Nc2nc3ccccc3[nH]2)cc1	42	nt	2	-7	0
COC(=O)Cc1[nH]n(-c2nc3ccccc3s2)c(=O)c1C(C)=O	98*	-4	-26	0	0
COc1cccc(CNc2ccc3[nH]c(=O)[nH]c3c2)c1OCc1ccccc1F	99*	nt	-6	-3	-1
COc1cc(Cl)ccc1S(=O)(=O)n1nc(C)cc1C	-1	nt	-3	-1	1
Clc1c(CSc2nc3ccccc3o2)nc2ccccn12	98*	0	6	-1	-4
CCNC(=S)NNC(=O)c1ccncc1	29	-5	-7	68*	0
CCN(CC)S(=O)(=O)c1ccc2c(c1)N(CC(=O)NCCN1CCOCC1)C(=O)CO2	-3	-6	0	-3	-2
CN=c1scc(C)n1/N=C/c1ccc(O)cc1	99*	12	8	nt	0
CC(=O)Nc1ccc(NC(=O)CNC(=O)c2cccc(C)c2)cc1	-1	3	1	-1	-1
Cc1sc(NC(=S)NC(=O)C2CCCCC2)c(C(N)=O)c1C	nt	-6	-7	3	-2
CC(C)Sc1nnc(CNC(=O)C23CC4CC(CC(C4)C2)C3)n1C1CCCCC1	-3	4	-2	47*	-1
CCOC(=O)C(C)On1c(-c2ccccc2)nc2ccc([N+](=O)[O-])cc21 (centres undefined)	97*	32	1	-1	-1
Cc1ccc(S(=O)(=O)CCC(=O)N(CCCN2CCOCC2)c2nc3ccccc3s2)cc1	98*	-7	6	0	-1
CC(=O)Nc1ccc(S(=O)(=O)NCCC(=O)OCC(=O)N2CCN(C(=O)c3ccco3)CC2)cc1	0	-1	16	-2	-2
Cc1ccc(CN2CCSc3sccc3C2=O)cc1	18	-5	3	-1	3
COc1ccccc1NC(=O)Cn1cnc2c(cnn2-c2ccccc2)c1=O	0	3	0	57*	-1
COc1ccc(S(=O)(=O)N2CCCCC2)cc1NC(=O)c1cccc(S(=O)(=O)N2CCOCC2)c1	nt	nt	-8	-3	2
COc1ccc(C2CC(c3ccccc3)=NN2C(=O)COC(=O)/C=C/c2ccc(O)c(OC)c2)cc1 (centres undefined)	-6	6	3	-4	0
Nc1cc(=O)nc(SCC(=O)Nc2cccc3ccccc23)n1CCc1ccccc1	98*	13	18	0	-4
CC(=O)Nc1cccc(NC(=O)c2ccco2)c1	-15	8	-8	-2	0
c1ccc(CCn2nnnc2CN2CCCc3ccccc32)cc1	89*	4	-1	0	nt
COc1ccccc1N1CCN(S(=O)(=O)c2cnc[nH]2)CC1	98*	8	5	nt	-1
SMILES	ALR H2O2 inh	Dyrk1A ADPGlo	Rtt109 Vps75	CAL PDZ FP-1	CAL PDZ FP-2
CCCNS(=O)(=O)c1ccc(CCC(=O)N2CCN(c3ccc(F)cc3)CC2)cc1	-9	-4	-6	-4	0
CC1CCC(NC(=O)Nc2cccs2)CC1 (centres undefined)	98*	37	31	-5	-4
C=C(C)COc1ccc2c(C)c(CCC(=O)NC3CC3)c(=O)oc2c1	-6	-5	-4	-1	-3
Cc1csc(=Nc2c(C)n(C)n(-c3ccccc3)c2=O)n1Cc1ccccc1	97*	-4	-2	-7	0
COc1cc(-c2nc3ccccn3c2/N=C/c2cccc(F)c2)ccc1O	78*	8	-115	-7	-3
CCOC(=O)c1cnn(-c2nc(OCC)cc(OCC)n2)c1C	-1	-1	11	nt	-1
COc1ccccc1CC(=O)NCCN1CCCCC1	-5	4	-4	-1	1
CN(C)C(=O)N1CCC(C(=O)N2CCCC(C(=O)c3cccc4ccccc34)C2)CC1 (centres undefined)	-3	-4	-3	-2	-3
CCCCOc1ccc(C(=O)NCC(=O)NC2CCCCC2)cc1	-2	-3	0	4	0
CC1(NC(=O)Nc2ccccc2)CCS(=O)(=O)C1 (centres undefined)	-2	nt	nt	nt	nt
COc1cc(OC)c(OC)cc1CNC(=O)c1cccc(S(=O)(=O)N2CCc3ccccc3C2)c1	nt	-7	4	-3	0
COc1ccc(C(=O)NNC(=O)c2ccncc2)cc1	0	6	65*	1	-1
CN(C)CCCn1c2c(c(SCC(=O)Nc3cccc4ccccc34)nc1=O)CCCC2	-43	-4	0	49*	-3
Cc1ccc2nc(Cl)c(/C=N/NC(=O)c3ccccc3O)cc2c1	97*	8	-8	0	-3
Cc1ccc(NC(=O)C(NC2CCCC2)c2ccccc2)cc1Cl (centres undefined)	-3	0	2	58*	-1
COc1cc(OC)cc(C(=O)N2CCCC(Nc3ccc(F)cc3)C2)c1 (centres undefined)	99*	-8	-4	6	-2
O=C(NCCc1ccccc1)C1CC(=O)N(CCc2ccccc2)C1 (centres undefined)	-12	-1	6	-1	0
CC1CC(C)CN(C(=O)CCCn2c(=S)[nH]c3ccccc3c2=O)C1 (centres undefined)	96*	6	11	0	-2
CCCCCCCCCn1c2c(c(=N)c3c1CCC3)CCC2	-24	7	68*	-1	-3
CC1Cc2nc(SCC(=O)c3ccccc3)n(Cc3ccccc3)c(=O)c2S1 (centres undefined)	50	-2	-9	nt	-1
CCCn1cnc2c(N)c(C)c(C)cc21	83*	-2	13	-2	2
Cc1cc(Cl)ccc1OCC(=O)OCC(=O)NCCNC(=O)COC(=O)COc1ccc(Cl)cc1C	nt	6	0	nt	-2
S=c1[nH]nc(Cc2cccs2)n1-c1ccccc1	30	nt	-4	-1	1
CCNc1nc(NCC)n2c(SCC(=O)Nc3ccccc3F)nnc2n1	nt	nt	1	nt	0
Cc1c(NC(=O)COC(=O)c2ncc(Cl)c(Cl)c2Cl)c(=O)n(-c2ccccc2)n1C	0	-3	-4	-3	-2
Cc1ccc(S(=O)(=O)N2CCOCC2)cc1NC(=O)CNC1CCCC1	-4	-5	-4	-1	0
O=C(Nc1ccc(S(=O)(=O)N2CCCC2)cc1)c1ccc([N+](=O)[O-])cc1	40	16	12	0	-1
